Results collected from several papers.
Protocols differ between the studies behind these lines.
Target: 3-phosphoinositide-dependent protein kinase 1 (PDPK1, Homo sapiens, UniProt O15530)
Sequence (O15530 1-556, as in one of the studies): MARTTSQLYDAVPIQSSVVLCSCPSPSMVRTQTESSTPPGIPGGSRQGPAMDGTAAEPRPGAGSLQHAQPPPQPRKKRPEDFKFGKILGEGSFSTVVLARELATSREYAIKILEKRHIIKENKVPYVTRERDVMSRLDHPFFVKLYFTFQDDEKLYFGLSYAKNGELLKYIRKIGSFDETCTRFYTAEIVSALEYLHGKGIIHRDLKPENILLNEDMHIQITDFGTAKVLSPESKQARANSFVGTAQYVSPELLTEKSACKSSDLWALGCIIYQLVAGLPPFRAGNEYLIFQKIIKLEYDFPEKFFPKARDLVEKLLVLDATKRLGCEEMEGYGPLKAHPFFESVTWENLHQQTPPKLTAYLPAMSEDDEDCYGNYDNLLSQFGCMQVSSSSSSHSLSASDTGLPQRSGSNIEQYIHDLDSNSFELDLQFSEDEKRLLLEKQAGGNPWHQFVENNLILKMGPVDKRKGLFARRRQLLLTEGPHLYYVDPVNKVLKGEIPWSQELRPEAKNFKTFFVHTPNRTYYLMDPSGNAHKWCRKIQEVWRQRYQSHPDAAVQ

`O=C(Nc1c[nH]nc1C(=O)NC1CCNCC1)c1cc(F)cc(F)c1` has a remaining binding of 90% (binding, competition with immobilised ligand; 1 µM).
The remaining binding of `C[C@@]1(Cc2ccc(C#N)cc2)C(=O)N(c2cc(Cl)cc(Cl)c2)c2ncc(C(=O)NC3(c4nc(C5CCC5)no4)CC3)n21` is reported as 100% (cell-free assay, competition with immobilised ligand; 1 µM).
With `Cc1ccc(NC(=O)c2ccc(CN3CCN(C)CC3)cc2)cc1Nc1nccc(-c2cccnc2)n1` the remaining binding was 100% (cell-free assay, competition with immobilised ligand; 10 µM).
`N[C@H]1CCN(c2nccc(-c3cnn4ncccc34)n2)C1` gave a remaining binding of 97% (binding; 1 µM).
For `CCN(CC)CCNC(=O)c1c(C)[nH]c(/C=C2\C(=O)Nc3ccc(F)cc32)c1C`, the remaining binding was 39% (cell-free assay, competition with immobilised ligand; 10 µM).
`N#Cc1ccccc1CSc1nnc2c(n1)[nH]c1ccccc12` has a remaining binding of 91% (binding, competition with immobilised ligand; 10 µM).
The remaining binding of `CN(C)c1nccc(-c2cnn3ncccc23)n1` is reported as 100% (binding; 1 µM).
With `O=C(NCCCN1CCOCC1)c1ccc(Nc2ncc(Cl)c(-c3ccc(Cl)s3)n2)cc1` the remaining binding was 100% (binding, competition with immobilised ligand; 1 µM).
`Cn1cc(Cl)c2c(Oc3c(F)cc(Nc4cc(Cl)nc(N)n4)cc3F)ccnc21` has a remaining binding of 61% (cell-free assay, competition with immobilised ligand; 0.1 µM).
`CNC(=O)[C@@H]1CC[C@@H](n2c(-c3ccc4cnccc4c3)nc3ccc(C(=O)NCc4cccc(C(N)=O)c4)cc32)C1` has a remaining binding of 51% (binding, competition with immobilised ligand; 1 µM).
The remaining binding of `C[C@H]1CCN(c2nccc(-c3cnn4ncccc34)n2)C1` is reported as 100% (binding; 1 µM).
`CS(=O)(=O)CCNCc1ccc(-c2ccc3ncnc(Nc4ccc(OCc5cccc(F)c5)c(Cl)c4)c3c2)o1` gave a remaining binding of 100% (cell-free assay, competition with immobilised ligand; 0.1 µM).
`CCCCN(CCCC)C(=O)CN1C[C@@H](c2cc(OC)c3c(c2)OCO3)[C@H](C(=O)O)[C@H]1CC(C)(C)CCC` gave a remaining binding of 77.3% (cell-free assay, competition with immobilised ligand; 1 µM).
`CN(C)c1nccc(-c2cnc3ncccn23)n1` gave a remaining binding of 100% (binding; 1 µM).
`NS(=O)(=O)c1cc(NC(=O)C2(c3ccccc3Cl)CC2)ccc1Oc1cccc(Cl)c1` gave a remaining binding of 85% (cell-free assay, competition with immobilised ligand; 1 µM).
For `CC1CCCN1c1nccc(-c2cnn3ncccc23)n1` (stereo not drawn), the remaining binding was 89% (binding; 1 µM).
With `COc1ccc2c(c1)O[C@@H](c1ccc(OC)c(OC)c1)C[C@H]2NC(=O)C1(c2ccc3c(c2)OC(F)(F)O3)CC1` the remaining binding was 100% (cell-free assay, competition with immobilised ligand; 1 µM).
With `CCN(CC)Cc1cc(Nc2ccnc3cc(Cl)ccc23)ccc1O` the remaining binding was 100% (cell-free assay, competition with immobilised ligand; 0.1 µM).
The remaining binding of `Nc1ncc2c(n1)-c1c([nH]c3ccc(C#CC4CC4)cc13)CCCC2` is reported as 91% (binding, competition with immobilised ligand; 1 µM).
`C[C@@H](c1ccc(-n2cnc3c(N)ncnc32)cc1)N1CCc2nn(C)c(Cc3ccccc3)c2C1=O` gave a remaining binding of 100% (binding, competition with immobilised ligand; 0.1 µM).
`O=C(NCCCN1CCOCC1)c1ccc(Nc2nccc(-c3cc4ccccc4s3)n2)cc1` has a remaining binding of 99% (binding, competition with immobilised ligand; 1 µM).
`Cc1c(-c2ccccc2)oc2c(C(=O)OCCN3CCCCC3)cccc2c1=O` gave a remaining binding of 100% (cell-free assay, competition with immobilised ligand; 10 µM).
`CN(CCCC(F)(F)F)c1nccc(-c2cnn3ncccc23)n1` gave a remaining binding of 100% (binding; 1 µM).
The remaining binding of `COc1cc2ncnc(Nc3ccc(F)c(Cl)c3)c2cc1OCCCN1CCOCC1` is reported as 100% (cell-free assay, competition with immobilised ligand; 0.1 µM).
`O=C(Nc1cccnn1)N1CC(C/C=C/c2cncc(Oc3ccc(C(F)(F)F)cn3)n2)C1` has a remaining binding of 97% (cell-free assay, competition with immobilised ligand; 1 µM).
The remaining binding of `CC(C)(C)c1ccc(-c2nc(CBr)nn2-c2cccc(O)c2)cc1` is reported as 89% (cell-free assay, competition with immobilised ligand; 10 µM).
`C[C@@H]1CN(c2ccc3ncc(-c4ccc5[nH]nc(C6CC6)c5c4)n3n2)C[C@H](C)O1` has a remaining binding of 100% (binding, competition with immobilised ligand; 0.5 µM).
The remaining binding of `CNC(=O)Nc1ccc2c(c1)CC[C@@]21OC(=O)N(CC(=O)N(Cc2ccc(F)cc2)[C@@H](C)C(F)(F)F)C1=O` is reported as 88% (cell-free assay, competition with immobilised ligand; 1 µM).
`CN1CC[C@H](c2c(O)cc(O)c3c(=O)cc(-c4ccccc4Cl)oc23)[C@H](O)C1` gave a remaining binding of 100% (cell-free assay, competition with immobilised ligand; 0.1 µM).
`O=C(Nc1cccnn1)N1CCC(=Cc2cccc(Oc3ccc(C(F)(F)F)cn3)c2)CC1` gave a remaining binding of 85% (cell-free assay, competition with immobilised ligand; 1 µM).
`Cc1cnn2ncc(-c3ccnc(N(C)C)n3)c2c1` gave a remaining binding of 100% (binding; 1 µM).
For `Cc1nc(Nc2ncc(C(=O)Nc3c(C)cccc3Cl)s2)cc(N2CCN(CCO)CC2)n1`, the remaining binding was 100% (cell-free assay, competition with immobilised ligand; 0.1 µM).
`Cc1cnc(Nc2ccc(C(=O)N3CCC(N4CCCC4)CC3)cc2)nc1-c1cc2ccccc2s1` has a remaining binding of 72% (binding, competition with immobilised ligand; 1 µM).
